Results reported in ChEMBL document CHEMBL1146446, “Cytotoxic and antiplatelet aggregation principles from Aglaia elliptifolia” (J Nat Prod, 1997).
Values after ≈ are worked out from the molar mass of the structure shown.

Legend:
TE-671 = assay: Cytotoxicity against human TE671 cells; format: functional, cell-based
A549 = assay: Cytotoxicity against human A549 cells; format: functional, cell-based
KB = assay: Cytotoxicity against human KB cells; format: functional, cell-based
P388 [1] = assay: Cytotoxicity against mouse P388 cells; format: functional, cell-based
[2] = Antiplatelet aggregation activity against platelet activating factor-induced rabbit platelet assessed as platelet aggregation at 100 ug/mL relative to control; format: functional, Oryctolagus cuniculus
Procedure, shortened: (§1)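 Blood from rabbit marginal ear vein was mixed with EDTA to a final 6 mM. It was spun at 90g for 10 min at room temperature to give platelet-rich plasma, then at 500g for 10 min. Platelets were preincubated with sample or 0.5% DMSO for 1 min at 37 °C, then triggered with ADP, arachidonic acid, collagen (10 µg/mL) or PAF (2 ng/mL). Mean ± S.D.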

[3] = Antiplatelet aggregation activity against collagen-induced rabbit platelet assessed as platelet aggregation at 100 ug/mL relative to control; format: functional, Oryctolagus cuniculus; procedure, shortened: as §1
HCT-8 = assay: Cytotoxicity against human HCT8 cells; format: functional, cell-based
[4] = Antiplatelet aggregation activity against ADP-induced rabbit platelet assessed as platelet aggregation at 100 ug/mL relative to control; format: functional, Oryctolagus cuniculus; procedure, shortened: as §1
RPMI-7951 = assay: Cytotoxicity against human RPMI7951 cells; format: functional, cell-based
[5] = Antiplatelet aggregation activity against arachidonic acid-induced rabbit platelet assessed as platelet aggregation at 100 ug/mL relative to control; format: functional, Oryctolagus cuniculus; procedure, shortened: as §1
P388 [6] = assay: In vivo cytotoxic activity against mouse P388 cells at 1 mg/kg relative to control; format: functional

## COC(=O)[C@H]1[C@@H](O)[C@@]2(O)c3c(OC)cc(OC)cc3O[C@@]2(c2ccc(OC)cc2)[C@@H]1c1ccccc1 [AGLAFOLIN]
TE-671
  IC50: 1 ng/mL (≈ 0.00203 µM)
A549
  IC50: 1 ng/mL (≈ 0.00203 µM)
KB
  IC50: 1 ng/mL (≈ 0.00203 µM)
P388 [1]
  IC50: 2 ng/mL (≈ 0.00406 µM)
[2]
  Activity: 0%
[3]
  Activity: 88.6%
HCT-8
  IC50: 5 ng/mL (≈ 0.0102 µM)
[4]
  Activity: 85.2%
RPMI-7951
  IC50: 1 ng/mL (≈ 0.00203 µM)
[5]
  Activity: 0%

## COc1cccc2c1C(=O)c1c(O)c3c(c(O)c1C2=O)C[C@@](O)(C(=O)CO)C[C@@H]3O[C@H]1C[C@H](N)[C@H](O)[C@H](C)O1.Cl [DOXORUBICIN HYDROCHLORIDE]
A549
  IC50: 150 ng/mL
HCT-8
  IC50: 300 ng/mL

## COc1cc([C@@H]2c3cc4c(cc3[C@@H](O[C@@H]3O[C@@H]5CO[C@@H](C)O[C@H]5[C@H](O)[C@H]3O)[C@H]3COC(=O)[C@H]23)OCO4)cc(OC)c1O [ETOPOSIDE]
KB
  IC50: 120 ng/mL (≈ 0.204 µM)
P388 [1]
  IC50: 2620 ng/mL (≈ 4.45 µM)

## COc1ccc([C@@]23Oc4cc(OC)cc(OC)c4[C@]2(O)[C@H](O)[C@H](C(=O)N(C)C)[C@H]3c2ccccc2)cc1 [ROCAGLAMIDE]
TE-671
  IC50: 6 ng/mL (≈ 0.0119 µM)
A549
  IC50: 6 ng/mL (≈ 0.0119 µM)
KB
  IC50: 6 ng/mL (≈ 0.0119 µM)
P388 [1]
  IC50: 5 ng/mL (≈ 0.00989 µM)
[2]
  Activity: 85.5%
[3]
  Activity: 83.8%
P388 [6]
  T/C: 156%
HCT-8
  IC50: 7 ng/mL (≈ 0.0138 µM)
[4]
  Activity: 77.6%
RPMI-7951
  IC50: 2 ng/mL (≈ 0.00396 µM)
[5]
  Activity: 90.5%

## COc1cc2ccc(=O)oc2cc1O [SCOPOLETIN]
KB
  IC50: 4000 ng/mL (≈ 20.8 µM)
[2]
  Activity: 90.5%
[3]
  Activity: 79.2%
[4]
  Activity: 65.3%
[5]
  Activity: 79.2%

## CC[C@]1(O)C[C@@H]2CN(CCc3c([nH]c4ccccc34)[C@@](C(=O)OC)(c3cc4c(cc3OC)N(C)[C@H]3[C@@](O)(C(=O)OC)[C@H](OC(C)=O)[C@]5(CC)C=CCN6CC[C@]43[C@@H]65)C2)C1.O=S(=O)(O)O [VINBLASTINE SULFATE]
A549
  IC50: 2 ng/mL
HCT-8
  IC50: 5 ng/mL
